Results reported in ChEMBL document CHEMBL4715736, “Identification of anticancer agents based on the thieno[2,3-b]pyridine and 1H-pyrazole molecular scaffolds” (2016).

Tests used:
Format in all cases: functional
[1] = system: A549; test: Growth inhibition of human A549/ATCC cells assessed as cell growth at 0.01 uM incubated for 48 hrs by sulforhodamine B assay relative to control; settings: read-out: Activity
Outline: (§1)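 NCI Developmental Therapeutics Program NCI60 panel. Compounds that were active in the 10 µM one-dose screen went on to dose–response testing. Growth at each concentration is expressed relative to untreated control (100%). GI50 (concentration giving 50% of maximal inhibition of proliferation) and TGI (concentration giving total growth inhibition) were derived from the curves.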

[2] = system: HOP-62; test: Growth inhibition of human HOP-62 cells assessed as cell growth at 0.01 uM incubated for 48 hrs by sulforhodamine B assay relative to control; settings: read-out: Activity
[3] = system: COLO 205; test: Growth inhibition of human COLO 205 cells assessed as cell growth at 0.01 uM incubated for 48 hrs by sulforhodamine B assay relative to control; settings: read-out: Activity; outline: as §1
[4] = system: SW-620; test: Growth inhibition of human SW-620 cells assessed as cell growth at 0.01 uM incubated for 48 hrs by sulforhodamine B assay relative to control; settings: read-out: Activity
[5] = system: U-251; test: Growth inhibition of human U-251 cells assessed as cell growth at 0.01 uM incubated for 48 hrs by sulforhodamine B assay relative to control; settings: read-out: Activity
[6] = system: LOX IMVI; test: Growth inhibition of human LOX IMVI cells assessed as cell growth at 0.01 uM incubated for 48 hrs by sulforhodamine B assay relative to control; settings: read-out: Activity
[7] = system: NCI/ADR-RES; test: Growth inhibition of human NCI/ADR-RES cells assessed as cell growth at 0.01 uM incubated for 48 hrs by sulforhodamine B assay relative to control; settings: read-out: Activity
[8] = system: SK-OV-3; test: Growth inhibition of human SK-OV-3 cells assessed as cell growth at 0.01 uM incubated for 48 hrs by sulforhodamine B assay relative to control; settings: read-out: Activity
[9] = system: DU-145; test: Growth inhibition of human DU-145 cells assessed as cell growth at 0.01 uM incubated for 48 hrs by sulforhodamine B assay relative to control; settings: read-out: Activity; outline: as §1
[10] = system: BT-549; test: Growth inhibition of human BT-549 cells assessed as cell growth at 0.01 uM incubated for 48 hrs by sulforhodamine B assay relative to control; settings: read-out: Activity
[11] = system: RPMI-8226; test: Growth inhibition of human RPMI-8226 cells assessed as cell growth at 0.1 uM incubated for 48 hrs by sulforhodamine B assay relative to control; settings: read-out: Activity
[12] = system: SW-620; test: Growth inhibition of human SW-620 cells assessed as cell growth at 0.1 uM incubated for 48 hrs by sulforhodamine B assay relative to control; settings: read-out: Activity
[13] = system: 786-0; test: Growth inhibition of human 786-0 cells assessed as cell growth at 0.1 uM incubated for 48 hrs by sulforhodamine B assay relative to control; settings: read-out: Activity; outline: as §1
[14] = system: TK-10; test: Growth inhibition of human TK-10 cells assessed as cell growth at 0.1 uM incubated for 48 hrs by sulforhodamine B assay relative to control; settings: read-out: Activity
[15] = system: K562; test: Growth inhibition of human K562 cells assessed as cell growth at 1 uM incubated for 48 hrs by sulforhodamine B assay relative to control; settings: read-out: Activity
[16] = system: NCI-H322M; test: Growth inhibition of human NCI-H322M cells assessed as cell growth at 1 uM incubated for 48 hrs by sulforhodamine B assay relative to control; settings: read-out: Activity
[17] = system: NCI-H460; test: Growth inhibition of human NCI-H460 cells assessed as cell growth at 1 uM incubated for 48 hrs by sulforhodamine B assay relative to control; settings: read-out: Activity
[18] = system: NCI/ADR-RES; test: Growth inhibition of human NCI/ADR-RES cells assessed as cell growth at 1 uM incubated for 48 hrs by sulforhodamine B assay relative to control; settings: read-out: Activity
[19] = system: TK-10; test: Growth inhibition of human TK-10 cells assessed as cell growth at 1 uM incubated for 48 hrs by sulforhodamine B assay relative to control; settings: read-out: Activity
[20] = system: NCI-H226; test: Growth inhibition of human NCI-H226 cells assessed as cell growth at 100 uM incubated for 48 hrs by sulforhodamine B assay relative to control; settings: read-out: Activity
[21] = system: SF-295; test: Growth inhibition of human SF-295 cells assessed as cell growth at 100 uM incubated for 48 hrs by sulforhodamine B assay relative to control; settings: read-out: Activity
[22] = system: MDA-MB-435; test: Growth inhibition of human MDA-MB-435 cells assessed as cell growth at 100 uM incubated for 48 hrs by sulforhodamine B assay relative to control; settings: read-out: Activity
[23] = system: SK-MEL-2; test: Growth inhibition of human SK-MEL-2 cells assessed as cell growth at 100 uM incubated for 48 hrs by sulforhodamine B assay relative to control; settings: read-out: Activity
[24] = system: IGROV-1; test: Growth inhibition of human IGROV-1 cells assessed as cell growth at 100 uM incubated for 48 hrs by sulforhodamine B assay relative to control; settings: read-out: Activity
[25] = system: NCI/ADR-RES; test: Growth inhibition of human NCI/ADR-RES cells assessed as cell growth at 100 uM incubated for 48 hrs by sulforhodamine B assay relative to control; settings: read-out: Activity
[26] = system: SN12C; test: Growth inhibition of human SN12C cells assessed as cell growth at 100 uM incubated for 48 hrs by sulforhodamine B assay relative to control; settings: read-out: Activity
[27] = system: NCI-H226; test: Growth inhibition of human NCI-H226 cells incubated for 48 hrs by sulforhodamine B assay; settings: for CC50: read-out: LC50 (the source's name)
Outline: (§2)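 NCI60 panel at the NCI Developmental Therapeutics Program. Only compounds active in the 10 µM screen went to dose-response testing. GI50, the concentration giving 50% of maximal inhibition of proliferation, and TGI, the concentration giving total growth inhibition, were derived from the dose-response curves.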

[28] = system: SF-539; test: Growth inhibition of human SF-539 cells incubated for 48 hrs by sulforhodamine B assay; settings: for CC50: read-out: LC50 (the source's name)
Outline: (§3)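 NCI DTP 60-line human tumour panel. Dose-response curves were run only for ligands active in the initial 10 µM screen. GI50 (concentration giving 50% of maximal inhibition of proliferation) and TGI (concentration giving total growth inhibition) were derived from these curves.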

[29] = system: SNB-75; test: Growth inhibition of human SNB-75 cells incubated for 48 hrs by sulforhodamine B assay; outline: as §3
[30] = system: U-251; test: Growth inhibition of human U-251 cells incubated for 48 hrs by sulforhodamine B assay; outline: as §3
[31] = system: SK-MEL-28; test: Growth inhibition of human SK-MEL-28 cells incubated for 48 hrs by sulforhodamine B assay; outline: as §3
[32] = system: UO-31; test: Growth inhibition of human UO-31 cells incubated for 48 hrs by sulforhodamine B assay; settings: for CC50: read-out: LC50 (the source's name); outline: as §3
[33] = system: MDA-MB-231; test: Growth inhibition of human MDA-MB-231 cells incubated for 48 hrs by sulforhodamine B assay; settings: for CC50: read-out: LC50 (the source's name); outline: as §2
[34] = system: Hs-578T; test: Growth inhibition of human Hs-578T cells incubated for 48 hrs by sulforhodamine B assay; settings: for CC50: read-out: LC50 (the source's name); outline: as §2

COc1cccc(NC(=O)c2sc3nc4c(cc3c2N)CN(Cc2ccccc2)CC4)c1
growth at 0.01 µM [1]: 96% | growth at 0.01 µM [2]: 80% | growth at 0.01 µM [3]: 92% | growth at 0.01 µM [4]: 100% | growth at 0.01 µM [5]: 99% | growth at 0.01 µM [6]: 97% | growth at 0.01 µM [7]: 102% | growth at 0.01 µM [8]: 92% | growth at 0.01 µM [9]: 105% | growth at 0.01 µM [10]: 88% | growth at 0.1 µM [11]: 101% | growth at 0.1 µM [12]: 99% | growth at 0.1 µM [13]: 93% | growth at 0.1 µM [14]: 104% | growth at 1 µM [15]: 31% | growth at 1 µM [16]: 83% | growth at 1 µM [17]: 92% | growth at 1 µM [18]: 63% | growth at 1 µM [19]: 98% | growth at 100 µM [20]: -29% | growth at 100 µM [21]: -52% | growth at 100 µM [22]: -74% | growth at 100 µM [23]: -28% | growth at 100 µM [24]: 4% | growth at 100 µM [25]: -26% | growth at 100 µM [26]: 16% | GI50 [27]: 6.03 µM | TGI [27]: 38.3 µM | CC50 [27]: > 100 µM | GI50 [28]: 1.99 µM | TGI [28]: 6.56 µM | CC50 [28]: 36.4 µM | GI50 [29]: 1.73 µM | LC50 [29]: 33.7 µM | TGI [29]: 4.71 µM | GI50 [30]: 2.74 µM | LC50 (concentration killing 50% of cells) [30]: 88.7 µM | TGI [30]: 19.2 µM | GI50 [31]: 2.8 µM | LC50 [31]: > 100 µM | TGI [31]: 29.7 µM | GI50 [32]: 3.27 µM | TGI [32]: 32.3 µM | CC50 [32]: > 100 µM | GI50 [33]: 11.4 µM | TGI [33]: 75.3 µM | CC50 [33]: > 100 µM | GI50 [34]: 2.14 µM | TGI [34]: 23 µM | CC50 [34]: > 100 µM

Cc1ccc(NC(=O)c2sc3nc4c(cc3c2N)C(=O)CCC4)cc1C
growth at 0.01 µM [1]: 100% | growth at 0.01 µM [2]: 89% | growth at 0.01 µM [3]: 101% | growth at 0.01 µM [4]: 99% | growth at 0.01 µM [5]: 98% | growth at 0.01 µM [6]: 97% | growth at 0.01 µM [7]: 100% | growth at 0.01 µM [8]: 103% | growth at 0.01 µM [9]: 104% | growth at 0.01 µM [10]: 107% | growth at 0.1 µM [11]: 97% | growth at 0.1 µM [12]: 95% | growth at 0.1 µM [13]: 88% | growth at 0.1 µM [14]: 85% | growth at 1 µM [15]: 17% | growth at 1 µM [16]: 49% | growth at 1 µM [17]: 11% | growth at 1 µM [18]: 39% | growth at 1 µM [19]: 52% | growth at 100 µM [20]: 36% | growth at 100 µM [21]: 12% | growth at 100 µM [22]: -46% | growth at 100 µM [23]: 18% | growth at 100 µM [24]: 10% | growth at 100 µM [25]: 4% | growth at 100 µM [26]: 17% | GI50 [27]: 22.4 µM | TGI [27]: > 100 µM | CC50 [27]: > 100 µM | GI50 [28]: 0.404 µM | CC50 [28]: > 100 µM | GI50 [29]: 0.183 µM | LC50 [29]: > 100 µM | TGI [29]: > 100 µM | GI50 [30]: 0.68 µM | LC50 (concentration killing 50% of cells) [30]: > 100 µM | TGI [30]: ≥ 100 µM | GI50 [31]: 1.51 µM | LC50 [31]: > 100 µM | TGI [31]: > 100 µM | GI50 [32]: 0.0505 µM | TGI [32]: > 100 µM | CC50 [32]: > 100 µM | GI50 [33]: 1.51 µM | TGI [33]: > 100 µM | CC50 [33]: > 100 µM | GI50 [34]: 0.356 µM | TGI [34]: > 100 µM | CC50 [34]: > 100 µM
